Shown are actives, neighbours in structure and some others; about 4.2% of the full set was active somewhere.
TAAR1 antagonist = human TAAR1 antagonists, primary screen, Fluo-8 calcium fluorescence, CHO RD-HGA16 cells; AID 624466, 2012; inhibition, % at 3 µM; hit rate 1.5% among 360,000; Trace amine-associated receptor 1 (Homo sapiens), Q96RJ0; antagonist;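 active = inhibition above a per-plate cutoff, the mean inhibition of test compounds on that plate plus 3 SD, cut at about 49% in these data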;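 also: 0% = DMSO plus EC80 beta-PEA response and 100% = DMSO alone without agonist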
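Material: RD-HGA16 CHO cells with stable hTAAR1 and Gα16; Dosing: single nominal final test compound concentration of 3 µM; Schedule: seeding 17-24 h prior, 75-min 37 °C, 30-min RT dye loading; Detection: kinetic Fluo-8 calcium fluorescence measurement; Measure: % inhibition from peak post-agonist over basal fluorescence ratio; Benchmarks: vehicle and agonist controls.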
CHO parental Ca = ATP-evoked calcium signal inhibitors, parental CHO, primary screen, counter-screen for OX1R antagonist project, cell-based, fluorescence, Fluo-8 calcium dye; hit rate 0.63% among 330,000; inhibition, % at 5.6 µM; AID 463079, 2010; parental CHO-K1, ATP-induced calcium, Fluo-8 fluorescence;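 active = inhibition above that plate's mean sample inhibition plus 3 SD, cut at about 26% in these data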;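 also: 0% = ATP-challenged DMSO wells and 100% = DMSO wells without ATP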
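material = parental CHO cells | also added = ATP as calcium-mobilizing challenge | dosing = single point at 5.6 µM | detection = intracellular calcium via Fluo-8 no-wash fluorescent dye | read-out = % inhibition | benchmarks = low control ATP plus DMSO, high control DMSO only | repeats = one well per compound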
GalR3 antag = GalR3 antagonists in HEK293 cells, primary screen, cell-based, fluorescence readout; Galanin receptor type 3 (Homo sapiens), O60755; HEK293 GalR3-CNG cAMP membrane potential fluorescence; galR3 body fused to GalR1 C-terminus; inhibition, % at 3 µM; hit rate 0.44% among 360,000;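 active = inhibition above the screen-wide average plus 3 SD, cut at about 13% in these data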;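 also: forskolin and galanin both at EC90 stimulate the cells; cAMP rise reported by CNG channel membrane potential dye signal; 0% = forskolin plus galanin with DMSO and 100% = forskolin alone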
Target sequence (O60755 1-299 limits assumed): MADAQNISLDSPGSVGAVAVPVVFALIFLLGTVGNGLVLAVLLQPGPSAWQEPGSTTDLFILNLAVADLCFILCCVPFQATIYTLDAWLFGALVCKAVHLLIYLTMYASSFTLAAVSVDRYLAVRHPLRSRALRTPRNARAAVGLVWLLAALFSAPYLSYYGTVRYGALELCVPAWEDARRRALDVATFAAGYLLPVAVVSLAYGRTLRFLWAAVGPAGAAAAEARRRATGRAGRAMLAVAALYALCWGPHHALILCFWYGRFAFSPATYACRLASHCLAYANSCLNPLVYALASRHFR
OX1R antag-1 = antagonists of human orexin 1 receptor (OX1R). Orexin/Hypocretin receptor type 1 (Homo sapiens), O43613. OX1R-expressing cells, FRET antagonist read-out. inhibition, % at 6.6 µM. hit rate 1.8% among 330,000. AID 485270, 2010; in the data active = inhibition mostly above about 38%, no sharp cut-off; inactive = mostly below about 40%;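 also: 0% = agonist challenge alone and 100% = reference antagonist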
Target sequence (O43613 whole entry, looked up): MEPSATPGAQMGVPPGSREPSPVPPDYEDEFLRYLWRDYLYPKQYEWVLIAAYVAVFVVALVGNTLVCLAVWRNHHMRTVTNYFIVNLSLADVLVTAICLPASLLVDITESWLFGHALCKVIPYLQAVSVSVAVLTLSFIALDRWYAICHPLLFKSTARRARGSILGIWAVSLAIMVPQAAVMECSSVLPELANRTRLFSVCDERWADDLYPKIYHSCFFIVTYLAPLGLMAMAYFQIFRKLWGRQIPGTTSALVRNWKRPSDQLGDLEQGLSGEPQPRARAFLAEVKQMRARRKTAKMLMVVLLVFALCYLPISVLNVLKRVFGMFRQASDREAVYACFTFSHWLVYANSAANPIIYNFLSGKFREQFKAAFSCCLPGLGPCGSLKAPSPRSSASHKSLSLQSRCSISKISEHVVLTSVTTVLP
OX1R antag-2 = OX1R (HCRTR1) antagonists, primary screen, fluorescence, CHO/OX1R cells, Fluo-8 calcium, orexin A. Orexin/Hypocretin receptor type 1 (Homo sapiens), O43613. Fluo-8 calcium fluorescence. inhibition, % at 5 µM. hit rate 0.43% among 330,000. AID 434989, 2010;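 active = inhibition above its plate's threshold, mean inhibition of all tested compounds on the plate plus 3 SD, cut at about 37% in these data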;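 also: 0% = orexin A challenge wells and 100% = SB-334867-A antagonist wells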
TAAR1 agonist = human TAAR1 agonists, primary screen, Fluo-8 calcium fluorescence, CHO RD-HGA16 cells. vehicle wells 0%, saturating PEA agonist 100%. AID 624467, 2012. activation, % at 3 µM. Trace amine-associated receptor 1 (Homo sapiens), Q96RJ0. hit rate 0.99% among 360,000;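 active = activation above the mean activation of all test compounds in the run plus 3 SD, cut at about 38% in these data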
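Test system: RD-HGA16 (CHO) cells co-expressing Gα16 and hTAAR1 | Doses: Single dose, 3 µM | Schedule: 17-24 h seeding, 75 min 37 °C dye, 30 min RT | Evaluation: % activation from peak over basal fluorescence ratio, DMSO-to-PEA scaled | Technique: Kinetic Fluo-8 calcium fluorescence | Benchmarks: Low control DMSO, high control PEA (EC100)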
nonsel antag count = nonselective antagonists in TAAR1 counter-screen cells, counter-screen for hTAAR1 antagonist project, cell-based, fluorescence, calcium; hit rate 77% among 2,400; counterscreen cell line, antagonist mode; AID 651780, 2012; shares compounds with TAAR1 antagonist; inhibition, % at 3 µM; in the data active = inhibition above about 22%;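 also: CHO-Ga16 host cells stimulated with ATP at an EC80 level; 0% = agonist EC80 plus vehicle and 100% = vehicle without agonist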
TAAR1 antag conf = human TAAR1 antagonists, retest of hits, confirmation, cell-based, fluorescence; AID 651785, 2012; hit rate 40% among 2,400; shares compounds with TAAR1 antagonist; TAAR1-expressing cells, fluorescence antagonist read-out; inhibition, % at 3 µM; in the data active = inhibition above about 49%;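 also: CHO-Ga16 host cells challenged with agonist PEA near its EC80; 0% = agonist at EC80 plus vehicle and 100% = vehicle with no agonist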
Ga16 nonsel ag = calcium activation in Ga16-expressing cells, counter-screen for TAAR1 antagonist project, cell-based, fluorescence; agonist counterscreen; shares compounds with TAAR1 antagonist; hit rate 18% among 2,400; activation, % at 3 µM; in the data active = activation above about 12%;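 also: 0% = vehicle wells and 100% = saturating stimulus response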
TAAR1 ag count = TAAR1 activation by candidate antagonists – cell-based, fluorescence, counter-screen for TAAR1 antagonist project; hit rate 2% among 2,400; hTAAR1 cell line, agonist mode; activation, % at 3 µM; shares compounds with TAAR1 antagonist; in the data active = activation above about 37%;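 also: CHO cells stably expressing TAAR1 with calcium dye readout; 0% = DMSO vehicle and 100% = full agonist response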
* hit, by the source's call; · = no result given.

SMILES	TAAR1 antagonist	CHO parental Ca	GalR3 antag	OX1R antag-1	OX1R antag-2	TAAR1 agonist	nonsel antag count	TAAR1 antag conf	Ga16 nonsel ag	TAAR1 ag count
O=C(O)c1cccc(NC(=O)c2cn(-c3ccccc3)nc2-c2ccc(F)cc2)c1	25	4	-1	20	12	5	·	·	·	·
COc1cccc(S(=O)(=O)NCC(=O)N2CCCC2)c1	-9	4	-9	0	-19	9	·	·	·	·
Cc1c(C(=O)NCc2cccc(Cl)c2)sc(=O)n1Cc1ccc(F)cc1	18	·	-4	·	·	2	·	·	·	·
Cc1nc2ccccn2c1C(=O)N/N=C/c1cc(C)n(-c2ccc(Cl)cc2)c1C	16	-21	-5	14	-22	8	·	·	·	·
COc1ccc(N2CCN(C(=O)CSc3nnc4n3C(C)(C)Cc3ccccc3-4)CC2)cc1	-11	-14	-4	11	-29	7	·	·	·	·
COc1ccc(CNC(=O)C(c2ccco2)N(C(=O)c2ccccn2)c2ccccc2)cc1 (stereo not drawn)	64*	-20	-9	10	-7	10	22*	34	6	4
Cc1sc2ncnc(N3CCC(C(=O)NNC(=O)COc4ccc(Cl)cc4)CC3)c2c1C	70*	·	-1	·	·	23	38*	42	12*	27
O=C(c1ccc(-c2nc3ccccc3s2)o1)N1CCN(c2ccccc2O)CC1	64*	-19	2	17	-20	6	29*	43	4	3
O=C(N/N=C/c1ccccc1F)c1cccc(NC(=O)c2ccccc2Cl)c1	59*	-22	-10	6	-30	18	29*	53*	10	11
CCOC(=O)c1ccccc1OCc1cc(/C=N/NC(=O)c2ccncc2)ccc1OC	77*	-22	-4	10	-20	13	36*	54*	10	6
COCC(C)NC(=O)c1cc2cccc([N+](=O)[O-])c2[nH]1 (stereo not drawn)	12	-16	-2	35	-33	0	·	·	·	·
O=C(CSc1n[nH]c(=O)n1C1CC1)Nc1ccc(F)c([N+](=O)[O-])c1	-22	·	-2	·	·	4	·	·	·	·
CN(Cc1ccccc1)S(=O)(=O)c1ccc(NS(C)(=O)=O)cc1	3	9	4	8	9	2	·	·	·	·
Cc1ccc(N=C2C(=O)Nc3ccc(Br)cc32)cc1	1	1	-9	7	-11	2	·	·	·	·
Cc1cc(NC(=O)c2cccnc2)ccc1NC(=O)c1cc2ccccc2o1	57*	-11	-7	9	-12	32	22*	44	10	37
Cc1cc(-c2nc3cccnc3s2)ccc1NS(=O)(=O)c1cccs1	63*	-12	·	12	8	0	16	34	3	0
CCc1ccc(S(=O)(=O)Nc2ccc(O)c3c(=O)cc(-c4ccccc4Cl)oc23)cc1	61*	-18	-5	32	-12	14	4	25	7	16
c1ccc(SCc2cn3cccnc3n2)nc1	8	-3	-6	24	-20	6	·	·	·	·
CCCCNc1c(-c2ccc(SC3CCCCC3)c(OC)c2)nc2ccc(C)cn12	74*	25	-6	14	21	2	36*	36	0	0
O=C(NCC1CCCO1)c1ccc(NS(=O)(=O)c2cccc([N+](=O)[O-])c2)cc1 (stereo not drawn)	-25	-2	3	28	-6	1	·	·	·	·
COc1ccc(/C=N/NC(=O)c2cccc(NC(=O)c3ccc(Cl)cc3)c2)c(OC)c1	57*	-14	-5	14	-14	4	29*	48	5	4
CC(C)(C)OC(=O)NCCCC[C@H](NC(=O)c1nc[nH]c1C(=O)NCc1ccccc1)C(=O)OC(C)(C)C	28	-19	1	9	-35	15	·	·	·	·
CCOC(=O)c1cc(-c2ccc(OC)cc2)nc2c1c(C)nn2CCC#N	6	-31	-6	10	-17	9	·	·	·	·
NC(=O)CSc1nnc(-c2cccnc2)n1Cc1ccccc1	-4	-10	1	7	4	15	·	·	·	·
CC(C)c1ccc(NC(=O)N(CCc2nc3ccccc3[nH]2)C2CCCC2)cc1	54*	-18	-6	17	-33	4	30*	38	5	6
SMILES	TAAR1 antagonist	CHO parental Ca	GalR3 antag	OX1R antag-1	OX1R antag-2	TAAR1 agonist	nonsel antag count	TAAR1 antag conf	Ga16 nonsel ag	TAAR1 ag count
Cc1cccc(C)c1NC(=O)C1(C)CN(S(C)(=O)=O)CC(=O)N1Cc1cccc(F)c1 (stereo not drawn)	-12	·	-8	·	·	2	·	·	·	·
O=C(Nc1cccnc1)c1ccc(COc2ccccc2Br)cc1	79*	-7	-11	1	-22	9	15	60*	6	9
CC(=O)c1ccc(NC(=O)c2ccc(CSc3ccccc3)o2)cc1	95*	-7	-6	42	-16	4	28*	80*	5	-2
CCCCC(=O)Nc1cc(OCC)c(NC(=S)NC)cc1OCC	1	-17	-6	11	-35	7	·	·	·	·
CCCCc1c(-c2ccccc2OC)ncn1Cc1ccc(-c2ccccc2)cc1	18	·	-3	·	·	8	·	·	·	·
CCOC(=O)c1ccc(NC(=O)CN(C)S(=O)(=O)c2ccc(Br)s2)cc1	85*	-11	-10	13	-15	12	38*	48	9	6
Cc1nn(-c2ccccc2)c(C)c1NC(=O)COC(=O)CCCOc1ccccc1	57*	10	0	14	-14	14	19	38	10	9
